# Results from ChEMBL document CHEMBL4699643, “γ-Ketobenzyl-Modified Nucleoside Triphosphate Prodrugs as Potential Antivirals” (J Med Chem, 2020).
# System: Human immunodeficiency virus 2
# Experiment: Antiviral activity against HIV2 ROD infected in human CEM/0 cells assessed as inhibition of virus-induced syncytia cell formation measured after 4 to 5 days by microscopic analysis
# Details: Human immunodeficiency virus 2, ISOLATE ROD, CCRF-CEM; call rule not given here
row,EC50 [nM],Structure (SMILES)
1,100,CCCCCCCCCCCCCCCCCC(=O)Oc1ccc(COP(=O)(OCc2ccc(OC(=O)CCCC)cc2)OP(=O)(O)OP(=O)(O)OC[C@@H]2C=C[C@H](n3cc(C)c(=O)[nH]c3=O)O2)cc1 (some centres not stated)
2,600,CCCCCCCCCCCCCCCCCC(=O)c1ccc(COP(=O)(O)OP(=O)(O)OP(=O)(O)OC[C@@H]2C=C[C@H](n3cc(C)c(=O)[nH]c3=O)O2)cc1
3,8800,CCCCCCCCCC(=O)c1ccc(COP(=O)(O)OP(=O)(O)OP(=O)(O)OC[C@H]2O[C@@H](n3cc(C)c(=O)[nH]c3=O)C[C@@H]2O)cc1

# System: not listed separately
# Experiment: Stability in human CEM/0 cell extract assessed as parent compound remaining after 98 hrs by HPLC analysis
# Format: ADME, tissue-based, CCRF-CEM
# Details: read-out: Stabilty
# In short: (§1)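 Extract preparation: CEM CD4⁺ T-cells grown in RPMI-1640 to ~3 × 10⁶ cells/mL, washed in cold PB, resuspended at 10⁸ cells/mL, sonicated, clarified at 10,000 rpm and stored at −80 °C. Compounds from 50 mM DMSO stock (diluted to 6.0 mM in DMSO) incubated in the extract. Reactions stopped with THF, put on ice, centrifuged and filtered.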
row,remaining at 98 h [%],Structure (SMILES)
1,89,CCCCCCCCCCCCCCCCCC(=O)c1ccc(COP(=O)(O)OP(=O)(O)OP(=O)(O)OC[C@@H]2C=C[C@H](n3cc(C)c(=O)[nH]c3=O)O2)cc1

# System: not listed separately
# Experiment: Prodrug conversion in human CEM/0 cell extract assessed as d4TDP formation after 96 hrs by HPLC analysis
# Format: ADME, tissue-based
# Details: ccrf-cem
# In short: as §1
row,Drug metabolism,Structure (SMILES)
1,Metabolite_Notdetected,CCCCCCCCCCCCCCCCCC(=O)c1ccc(COP(=O)(O)OP(=O)(O)OP(=O)(O)OC[C@@H]2C=C[C@H](n3cc(C)c(=O)[nH]c3=O)O2)cc1

# System: not listed separately
# Experiment: Prodrug conversion in human CEM/0 cell extract assessed as d4TTP formation after 96 hrs by HPLC analysis
# Format: ADME, tissue-based
# Details: ccrf-cem
# In short: as §1
row,Drug metabolism,Structure (SMILES)
1,Metabolite_Notdetected,CCCCCCCCCCCCCCCCCC(=O)c1ccc(COP(=O)(O)OP(=O)(O)OP(=O)(O)OC[C@@H]2C=C[C@H](n3cc(C)c(=O)[nH]c3=O)O2)cc1

# System: not listed separately
# Experiment: Cytotoxicity against human CEM/0 CD4+ T cells assessed as reduction in cell viability
# Format: cell-based, CCRF-CEM
# Details: not given
# In short: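 Cytostatic readout: CC₅₀ is the compound concentration inhibiting CEM CD4⁺ T-cell proliferation by 50%. Values are the mean ± SD of n = 2−3 independent experiments.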
row,Structure (SMILES),CC50 [nM]
1,CCCCCCCCCCCCCCCCCC(=O)Oc1ccc(COP(=O)(OCc2ccc(OC(=O)CCCC)cc2)OP(=O)(O)OP(=O)(O)OC[C@@H]2C=C[C@H](n3cc(C)c(=O)[nH]c3=O)O2)cc1 (some centres not stated),33000
2,CCCCCCCCCCCCCCCCCC(=O)c1ccc(COP(=O)(O)OP(=O)(O)OP(=O)(O)OC[C@@H]2C=C[C@H](n3cc(C)c(=O)[nH]c3=O)O2)cc1,13000
3,CCCCCCCCCC(=O)c1ccc(COP(=O)(O)OP(=O)(O)OP(=O)(O)OC[C@H]2O[C@@H](n3cc(C)c(=O)[nH]c3=O)C[C@@H]2O)cc1,10000

# System: not listed separately
# Experiment: Prodrug conversion in PBS buffer at pH 7.3 assessed as pig liver esterase-mediated cleavage of ketobenzyl-residue measured over 800 hrs by HPLC analysis
# Format: ADME, Sus scrofa
# Details: pH 7.3, 800 h
row,Drug metabolism,Structure (SMILES)
1,Metabolite_Notdetected,CCCCCCCCCCCCCCCCCC(=O)c1ccc(COP(=O)(O)OP(=O)(O)OP(=O)(O)OC[C@@H]2C=C[C@H](n3cc(C)c(=O)[nH]c3=O)O2)cc1
2,Metabolite_Notdetected,CCCCCCCCCC(=O)c1ccc(COP(=O)(O)OP(=O)(O)OP(=O)(O)OC[C@H]2O[C@@H](n3cc(C)c(=O)[nH]c3=O)C[C@@H]2O)cc1

# System: Human immunodeficiency virus 2
# Experiment: Antiviral activity against HIV2 ROD infected in human TK-deficient […] cells assessed as inhibition of viral-induced giant cell formation incubated for 4 to 5 days by microscopy
# Details: Human immunodeficiency virus 2, ISOLATE ROD
row,EC50 [nM],Structure (SMILES)
1,540,CCCCCCCCCCCCCCCCCC(=O)Oc1ccc(COP(=O)(OCc2ccc(OC(=O)CCCC)cc2)OP(=O)(O)OP(=O)(O)OC[C@@H]2C=C[C@H](n3cc(C)c(=O)[nH]c3=O)O2)cc1 (some centres not stated)
2,260,CCCCCCCCCCCCCCCCCC(=O)c1ccc(COP(=O)(O)OP(=O)(O)OP(=O)(O)OC[C@@H]2C=C[C@H](n3cc(C)c(=O)[nH]c3=O)O2)cc1
3,> 10000,CCCCCCCCCC(=O)c1ccc(COP(=O)(O)OP(=O)(O)OP(=O)(O)OC[C@H]2O[C@@H](n3cc(C)c(=O)[nH]c3=O)C[C@@H]2O)cc1

# System: not listed separately
# Experiment: Substrate activity at HIV reverse transcriptase assessed as increase in primer extension incubated at 37 degC for 60 mins and at 80 degC for 3 mins in presence of fluorescent-lebelled dATP, dCTP and dGTP by PAGE analysis
# Format: ADME
# Details: human immunodeficiency virus, 1.05 h; time 63 min
row,Activity,Structure (SMILES)
1,Active,CCCCCCCCCCCCCCCCCC(=O)c1ccc(COP(=O)(O)OP(=O)(O)OP(=O)(O)OC[C@@H]2C=C[C@H](n3cc(C)c(=O)[nH]c3=O)O2)cc1

# System: not listed separately
# Experiment: Stability in human CEM/0 cell extract assessed as parent compound remaining up to 98 hrs by HPLC analysis
# Format: ADME, tissue-based, CCRF-CEM
# Details: read-out: Stabilty
# In short: as §1
row,remaining at 98 h [%],Structure (SMILES)
1,98,CCCCCCCCCC(=O)c1ccc(COP(=O)(O)OP(=O)(O)OP(=O)(O)OC[C@H]2O[C@@H](n3cc(C)c(=O)[nH]c3=O)C[C@@H]2O)cc1

# System: not listed separately
# Experiment: Stability of compound in human CEM/0 cell extract assessed as half life by RP18-HPLC analysis
# Format: ADME, tissue-based, CCRF-CEM
# Details: not given
# In short: as §1
row,half-life [h],Structure (SMILES)
1,> 30,CCCCCCCCCCCCCCCCCC(=O)c1ccc(COP(=O)(O)OP(=O)(O)OP(=O)(O)OC[C@@H]2C=C[C@H](n3cc(C)c(=O)[nH]c3=O)O2)cc1
2,> 30,CCCCCCCCCC(=O)c1ccc(COP(=O)(O)OP(=O)(O)OP(=O)(O)OC[C@H]2O[C@@H](n3cc(C)c(=O)[nH]c3=O)C[C@@H]2O)cc1

# System: not listed separately
# Experiment: Chemical stability of compound in PBS at pH 7.3 by RP18-HPLC analysis
# Format: physicochemical
# Details: buffer
# In short: (§2)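 From 50 mM DMSO stocks, diluted to 1.9 mM hydrolysis solutions in water/DMSO. Reaction started by adding phosphate buffer (50 mM, pH 7.3; 25 mM also stated). Incubated at 37 °C with time-course sampling. Starting material and products (γ-kb-NTP, d4TDP, thymine) followed by analytical rp18 HPLC, from which t½ was calculated.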
row,Stabilty,Structure (SMILES)
1,Stable,CCCCCCCCCCCCCCCCCC(=O)c1ccc(COP(=O)(O)OP(=O)(O)OP(=O)(O)OC[C@@H]2C=C[C@H](n3cc(C)c(=O)[nH]c3=O)O2)cc1
2,Stable,CCCCCCCCCC(=O)c1ccc(COP(=O)(O)OP(=O)(O)OP(=O)(O)OC[C@H]2O[C@@H](n3cc(C)c(=O)[nH]c3=O)C[C@@H]2O)cc1

# System: Human immunodeficiency virus 1
# Experiment: Antiviral activity against HIV1 3B infected in human CEM/0 cells assessed as inhibition of virus-induced syncytia cell formation measured after 4 to 5 days by microscopic analysis
# Format: functional, organism-based
# Details: Human immunodeficiency virus 1, 3B, CCRF-CEM
# In short: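 Syncytium-inhibition assay in wild-type CEM/0 or TK-deficient CEM/TK⁻ cells, ~3 × 10⁵ cells/mL, infected with 100 CCID₅₀/mL HIV-1(III_B) or HIV-2(ROD), with serial compound dilutions. Incubated 4−5 days at 37 °C in humidified CO₂ atmosphere. Giant cells scored microscopically; EC₅₀ is the concentration halving HIV-induced giant cell formation. Values are the mean ± SD of n = 2−3 independent experiments.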
row,EC50 [nM],Structure (SMILES)
1,120,CCCCCCCCCCCCCCCCCC(=O)Oc1ccc(COP(=O)(OCc2ccc(OC(=O)CCCC)cc2)OP(=O)(O)OP(=O)(O)OC[C@@H]2C=C[C@H](n3cc(C)c(=O)[nH]c3=O)O2)cc1 (some centres not stated)
2,330,CCCCCCCCCCCCCCCCCC(=O)c1ccc(COP(=O)(O)OP(=O)(O)OP(=O)(O)OC[C@@H]2C=C[C@H](n3cc(C)c(=O)[nH]c3=O)O2)cc1
3,6600,CCCCCCCCCC(=O)c1ccc(COP(=O)(O)OP(=O)(O)OP(=O)(O)OC[C@H]2O[C@@H](n3cc(C)c(=O)[nH]c3=O)C[C@@H]2O)cc1

# System: not listed separately
# Experiment: Chemical stability of compound assessed as half life in PBS at pH 7.3 by RP18-HPLC analysis
# Format: physicochemical
# Details: not given
# In short: as §2
row,half-life [h],Structure (SMILES)
1,50,CCCCCCCCCCCCCCCCCC(=O)Oc1ccc(COP(=O)(OCc2ccc(OC(=O)CCCC)cc2)OP(=O)(O)OP(=O)(O)OC[C@@H]2C=C[C@H](n3cc(C)c(=O)[nH]c3=O)O2)cc1 (some centres not stated)

# System: not listed separately
# Experiment: Substrate activity at HIV reverse transcriptase assessed as increase in primer extension incubated at 37 degC for 15 mins in presence of radiolabeled dATP, dCTP, and dGTP by PAGE analysis
# Format: ADME
# Details: human immunodeficiency virus, 0.25 h
# In short: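 Template 30-mer annealed to a ³²P-labelled 25-mer primer (95 °C, then cooled to −20 °C over 3 h; 20 mM Tris-HCl pH 7.6, 50 mM NaCl). Reaction: 50 mM Tris-HCl pH 8.6, 10 mM MgCl₂, 40 mM KCl, nucleotides 66 μM, HIV-RT 0.2 U, duplex 0.32 μM. Run 15 min at 37 °C, stopped at 80 °C for 3 min. Resolved on denaturing 15% PAGE and read by phosphorimaging.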
row,Activity,Structure (SMILES)
1,Active,CCCCCCCCCC(=O)c1ccc(COP(=O)(O)OP(=O)(O)OP(=O)(O)OC[C@H]2O[C@@H](n3cc(C)c(=O)[nH]c3=O)C[C@@H]2O)cc1

# System: not listed separately
# Experiment: Substrate activity at human DNA polymerase gamma assessed as increase in primer extension incubated at 37 degC for 60 mins and at 80 degC for 3 mins in presence of fluorescent-lebelled dATP, dCTP and dGTP by PAGE analysis
# Format: ADME
# Details: 1.05 h, time 63 min
# In short: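 Human DNA polymerase γ (4 U) with Cy3-primer/template duplex 0.20 μM in 60 mM Tris-HCl pH 8, 5 mM MgOAc, 1.0 mM DTT, 0.1 mM spermine, 0.01% BSA. Preincubated 5 min at 37 °C without nucleotides, then run 60 min at 37 °C with nucleotides 250 μM, then 80 °C for 3 min. Denaturing 15% PAGE with fluorescence imaging.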
row,Activity,Structure (SMILES)
1,Not Active,CCCCCCCCCCCCCCCCCC(=O)c1ccc(COP(=O)(O)OP(=O)(O)OP(=O)(O)OC[C@@H]2C=C[C@H](n3cc(C)c(=O)[nH]c3=O)O2)cc1
2,Not Active,CCCCCCCCCC(=O)c1ccc(COP(=O)(O)OP(=O)(O)OP(=O)(O)OC[C@H]2O[C@@H](n3cc(C)c(=O)[nH]c3=O)C[C@@H]2O)cc1
